Assay results published in ChEMBL document CHEMBL2331491, “Novel imidazophenoxazine-4-sulfonamides: their synthesis and evaluation as potential inhibitors of PDE4” (Bioorg Med Chem, 2013).

Columns and labels:
[1] = molecular target: T1, 3',5'-cyclic-AMP phosphodiesterase 4B (Homo sapiens, UniProt Q07343); experiment: Inhibition of PDE4B1 (unknown origin) expressed in sf9 cells using cAMP as substrate preincubated at 30 uM for 15 mins before substrate addition measured after 1 hr by luminescence assay
Outline: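 His-tagged PDE4B1 was expressed in baculovirus-infected Sf9 cells (lysed 48 h post infection) and purified on Ni-NTA. 10 ng of enzyme was preincubated 15 min with compound or DMSO vehicle, then given cAMP substrate for 1 h. The reaction was stopped and detection reagent added for 10 min in the dark before reading luminescence. % inhibition = (RLU vehicle − RLU inhibitor)/RLU vehicle × 100, at a single screening concentration.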

[2] = molecular target: T1, 3',5'-cyclic-AMP phosphodiesterase 4B; experiment: Inhibition of PDE4B1 (unknown origin) expressed in sf9 cells using cAMP as substrate preincubated for 15 mins before substrate addition measured after 1 hr by luminescence assay
Outline: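 Ni-NTA-purified His-tagged PDE4B1 from baculovirus-infected Sf9 cells was used at 10 ng per reaction. Enzyme was preincubated 15 min with compound (9 concentrations) or DMSO, then cAMP for 1 h. After stop solution and 10 min detection reagent in the dark, luminescence was read. % inhibition was taken versus vehicle RLU. IC50 came from nonlinear regression of the dose-response curve and is given as mean ± SD.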

T1 sequence (Q07343 whole entry): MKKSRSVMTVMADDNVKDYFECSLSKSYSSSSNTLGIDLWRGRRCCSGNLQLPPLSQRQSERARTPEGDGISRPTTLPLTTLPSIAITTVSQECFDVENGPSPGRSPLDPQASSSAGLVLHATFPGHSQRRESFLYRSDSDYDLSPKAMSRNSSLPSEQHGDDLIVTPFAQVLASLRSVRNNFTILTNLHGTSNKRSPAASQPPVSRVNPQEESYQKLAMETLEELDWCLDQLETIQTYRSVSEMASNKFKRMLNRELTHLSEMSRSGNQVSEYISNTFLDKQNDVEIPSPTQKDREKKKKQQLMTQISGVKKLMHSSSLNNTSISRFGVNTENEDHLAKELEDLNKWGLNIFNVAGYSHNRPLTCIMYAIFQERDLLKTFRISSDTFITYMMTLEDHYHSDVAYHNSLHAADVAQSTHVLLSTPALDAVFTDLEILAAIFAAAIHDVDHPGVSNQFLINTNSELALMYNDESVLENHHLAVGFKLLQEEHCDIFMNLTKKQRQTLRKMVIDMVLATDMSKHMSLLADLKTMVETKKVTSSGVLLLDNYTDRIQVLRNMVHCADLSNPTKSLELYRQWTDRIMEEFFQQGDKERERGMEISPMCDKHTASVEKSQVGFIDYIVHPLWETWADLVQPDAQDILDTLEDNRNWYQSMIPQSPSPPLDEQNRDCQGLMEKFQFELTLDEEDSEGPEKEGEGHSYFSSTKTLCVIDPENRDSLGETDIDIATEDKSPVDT

inhibition [1] | IC50 [2] | inhibition [2] | SMILES
76.3% | – | – | NS(=O)(=O)c1cc2c3c(c1)nc(-c1ccccc1Cl)n3-c1ccccc1O2
19.7% | – | – | CCN(CC)c1ccc(-c2nc3cc(S(N)(=O)=O)cc4c3n2-c2ccccc2O4)c(O)c1
92.9% | 530 nM | Dose-dependent effect | NS(=O)(=O)c1cc2c3c(c1)nc(-c1cc(Br)ccc1F)n3-c1ccccc1O2
88.8% | – | – | NS(=O)(=O)c1cc2c3c(c1)nc(-c1ccc(O)cc1)n3-c1ccccc1O2
66.8% | – | – | NS(=O)(=O)c1cc2c3c(c1)nc(-c1cccc([N+](=O)[O-])c1)n3-c1ccccc1O2
87.6% | – | – | NS(=O)(=O)c1cc2c3c(c1)nc(-c1cccc(O)c1)n3-c1ccccc1O2
89.7% | 1230 nM | Dose-dependent effect | NS(=O)(=O)c1cc2c3c(c1)nc(-c1cccc(Br)c1)n3-c1ccccc1O2
80.3% | – | – | NS(=O)(=O)c1cc2c3c(c1)nc(-c1ccc(Cl)cc1)n3-c1ccccc1O2
79.7% | – | – | NS(=O)(=O)c1cc2c3c(c1)nc(-c1ccccc1)n3-c1ccccc1O2
89.3% | 3310 nM | Dose-dependent effect | NS(=O)(=O)c1cc2c3c(c1)nc(-c1ccccc1O)n3-c1ccccc1O2
66.5% | – | – | COc1ccc(-c2nc3cc(S(N)(=O)=O)cc4c3n2-c2ccccc2O4)cc1
82.4% | – | – | COc1cc(-c2nc3cc(S(N)(=O)=O)cc4c3n2-c2ccccc2O4)ccc1O
80.2% | – | – | NS(=O)(=O)c1cc2c3c(c1)nc(-c1c(Cl)cccc1Cl)n3-c1ccccc1O2
81% | – | – | NS(=O)(=O)c1cc2c3c(c1)nc(-c1ccccc1Br)n3-c1ccccc1O2
